Cytotoxicity data for 98 compounds are collected here from ChEMBL document CHEMBL4513216, “Probing the Open Global Health Chemical Diversity Library for Multistage-Active Starting Points for Next-Generation Antimalarials” (ACS Infect Dis, 2020).

SMILES strings stand for the structures.

The series in a line: Toxicity liver stage against HepG2, at 10uM. The conditions noted are these: human, HepG2-A16-CD81EGFP cells; read-out: INHIBITION
The class given is cell-based. Also noted: test concentration 10 uM, cell line HepG2-A16-CD81EGFP. The essentials:
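Uninfected HepG2-A16-CD81EGFP cells, 3 × 10^3 per well, 1536-well, plated on prespotted compound at 10 μM final, parasite-free screening media added to match infected plates; puromycin 10 μM positive, DMSO 0.5% negative; run in parallel with 48 h PbLuc assay at 37 °C, 5% CO2; viability by CellTiter-Glo luminescence, normalized to controls.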
With `Cc1cc(NC(=O)NCC2CCN(C(C)C)C2)no1` (stereo not drawn), the cytotoxicity at 10 µM is -15.3%. Next, `COc1ccc(CN2C[C@@H](F)[C@@H](OCc3nc4cnccc4[nH]3)C2)cn1`: 2.08%; `O=C(Nc1ccccc1)[C@H]1O[C@H](CCN2CCNCC2)CC[C@@H]1O`: -7.49%. For the compound `O[C@@H]1C[C@@H](c2nc(-c3ccccc3)no2)N(Cc2ccncc2)C1`, the cytotoxicity at 10 µM worked out at 2.77%.

On to `CSc1ncccc1C(=O)NCc1ccc(N(C)C)cc1`, for which the cytotoxicity at 10 µM was found to be 4.74%. On to `CC(=O)N1N=C(c2cccs2)OC1C(=O)Nc1ccc(C)cc1` (stereo not drawn), for which the cytotoxicity at 10 µM was -4.14%. As to `C=C(C)COc1ccc(C(CC(=O)OC)c2oc(C)cc(=O)c2O)cc1` (stereo not drawn), the cytotoxicity at 10 µM was -9.24%. In the case of `CC1CCN(c2ccc(=O)n(CC(=O)NCCc3ccccc3)n2)CC1`, the cytotoxicity at 10 µM was found to be 0.277%. Take `COc1ccc(S(=O)(=O)NCC(c2cccn2C)N(C)C)c(C)c1` (stereo not drawn): the cytotoxicity at 10 µM came to 7.78%. For `Cc1noc(C)c1CN1C[C@@H]2OCCN(Cc3cnn(C)c3)[C@@H]2C1`, the cytotoxicity at 10 µM is -139%. For `Cc1cnc(C(=O)N2CCC3(CC2)CC(c2ccccc2)C(=O)N3)cn1` (stereo not drawn), the cytotoxicity at 10 µM was 4.9%. Next, `CC(C)n1[nH]c(=O)c2c1NC(=O)CC2C1CCCCC1` (stereo not drawn): -12.9%; `CC(Cn1cc(Br)cn1)C(=O)Nc1ccncc1` (stereo not drawn): -2.82%. As to `Cc1cccc(N2CCCN=C2NC(=O)c2cccc(Cl)c2)c1`, the cytotoxicity at 10 µM turned out to be 6.39%. Next, `O=C1CNc2ncnc(NCc3cccs3)c2N1`: 2.99%.

Turning to `O=C(CCn1nc(C(F)(F)F)c(Br)c1C1CC1)NN1CCOCC1`, the cytotoxicity at 10 µM was found to be 8.85%. Next, `CCN(CC)S(=O)(=O)N1CCCC1c1nnc2n1CCN(C)CC2` (stereo not drawn): 0.45%; `O=C(O)[C@@H]1OCC(=O)N(Cc2cccc(Cl)c2)[C@@H]1c1ccccc1`: 3.94%.

Take `CN1CCCC1c1ccnc(-c2ccccc2)n1` (stereo not drawn): the cytotoxicity at 10 µM was found to be 2.77%. Next, `O=C(NCC1(O)COCCN(Cc2cccc(O)c2)C1)c1cnccn1` (stereo not drawn): -6.49%.

For `Cc1cccc(CNC(Cc2ccsc2)c2nccs2)n1` (stereo not drawn), the cytotoxicity at 10 µM stood at 2.83%. As for `CC(C)(C)c1cc(NC(=O)CN(Cc2cccs2)Cc2cccs2)on1`, the cytotoxicity at 10 µM is 14.2%. `CC(=O)N1CCC(C(=O)Nc2nnc(C(F)(F)F)[nH]2)CC1`: the cytotoxicity at 10 µM was -3.37%. Next, `Cc1n[nH]c(-c2ccc(NC(=O)C(C)(C)N3CCN(C)CC3)cc2)n1`: -0.876%; `Cc1cc(OC(F)F)c(C(=O)NCC(O)c2cccc(F)c2)s1` (stereo not drawn): -4.3%; `O=C(Nc1cccnc1)C1=Cc2ccccc2OC1`: 4.19%. As for `COc1cccc(COC(C)C(=O)N(C)Cc2nnc3n2CCC3)c1` (stereo not drawn), the cytotoxicity at 10 µM is 6.32%.

Regarding `O=C(NCc1cc(-c2ccccc2)no1)NC1CCCCNC1=O` (stereo not drawn), the cytotoxicity at 10 µM is -145%. Take `CC(C)c1noc(OCC(=O)N2CCCCC2C)n1` (stereo not drawn): the cytotoxicity at 10 µM was determined as 1.45%.

In the case of `CCc1cnc(CNC(=O)NCCCO)s1`, the cytotoxicity at 10 µM is -5.42%. Next, `CN1CCc2ccc(NCc3cscn3)cc2C1=O`: -2.43%. Next, `CC(O)(CNc1ccc(Cl)c(C#N)n1)c1ccccc1` (stereo not drawn): -9.06%. As for `Cc1c(C(=O)NC2CCCOc3cc(Cl)ccc32)cnn1C` (stereo not drawn), the figure is -0.572%.

As to `Cc1nc(NC(=O)C(C)N(C)Cc2cccc(C#N)c2)sc1C` (stereo not drawn), the cytotoxicity at 10 µM was -0.506%. `Cc1c(C(=O)N2CC(C)(C)C2(C)C)nnn1-c1cccc2cnccc12`: the cytotoxicity at 10 µM worked out at 9.68%. For the compound `O=C(CCNc1ncccn1)NCc1ccc(Br)s1`, the cytotoxicity at 10 µM stood at 6.72%. As for `CC(C)Oc1ccc(C(=O)Cn2cnnc2[S+](C)[O-])cc1` (stereo not drawn), the figure is -4.68%; as for `COc1ccc(C(=O)O)c(OCC(=O)NC(C)c2ccccc2)c1` (stereo not drawn), 1.97%; as for `O=C(CCNC(=O)N1CCC(c2ccccc2)C1)N1CCCCC1` (stereo not drawn), -3.41%. Next, `CS(=O)(=O)NCCC1CCCCN1C(=O)NCCc1ccccn1` (stereo not drawn): -4.24%. Next, `CS(=O)(=O)N1CCc2c(cccc2NC(=O)NC2CCCC2)C1`: -6.78%; `COc1cccc(OCC(=O)Nc2cc(C)cnc2OC)c1`: -11.4%. Take `O=C(COC1CCCC1)NCCCn1nc2ccccn2c1=O`: the cytotoxicity at 10 µM stood at 5.78%. As for `Cc1nc(C2CCCN2CC(=O)Nc2c(C)nn(C)c2C)no1` (stereo not drawn), the figure is -3.08%. For `CC(=O)Nc1cccc(CNC(=O)N(C)Cc2ccccc2)c1`, the cytotoxicity at 10 µM is -2.11%. As to `CC(C)Oc1ccccc1C(=O)NCCc1nncn1C`, the cytotoxicity at 10 µM was -7.71%. As for `COc1cccc(NC(=O)N(CCO)C2CCc3ccccc32)c1` (stereo not drawn), the figure is -1.08%. Next, `O=C(Nc1nncs1)N(Cc1cccc(F)c1)C1CC1`: 47.6%; `CC(C)c1nc2c(n1C)CCN(CCCc1nc3ccccc3o1)C2`: 2.07%. As for `CN(Cc1ccc(Br)s1)Cn1nc(-c2ccc(F)cc2)oc1=O`, the figure is 1.64%. With `COCCOc1cc(C(=O)N2CC(C)c3ccccc32)ccn1` (stereo not drawn), the cytotoxicity at 10 µM was found to be 2.16%. Next, `Cc1cc(CNC(=O)CC2CN(C(=O)OC(C)(C)C)C2)ccc1F`: 4.21%; `Cn1cnnc1CNC(=O)C1CCCN(Cc2ccccc2)C1` (stereo not drawn): 3.57%. Next, `CCC(CNS(=O)(=O)c1c[nH]cn1)Oc1ccccc1F` (stereo not drawn): 7.22%; `O=C1C(n2nnc(-c3cccs3)n2)CCN1CC(F)(F)F` (stereo not drawn): -0.0198%. In the case of `COC(=O)C1CCCCN1Cc1cccc(C(=O)NCc2ccco2)c1` (stereo not drawn), the cytotoxicity at 10 µM was -12.5%. Turning to `CCc1nsc(N2CCn3c(nnc3C(F)(F)F)C2)n1`, the cytotoxicity at 10 µM was -0.657%. Take `Cc1cc(C)c(CNc2ncnc3ccsc23)c(=O)[nH]1`: the cytotoxicity at 10 µM is 15.9%. With `Cc1c(CNC(=O)Nc2cccc3c2CCN3C)cnn1C`, the cytotoxicity at 10 µM was -1.02%.

Turning to `CCOCCN1CCN(CCCc2nnnn2-c2ccccc2)CC1`, the cytotoxicity at 10 µM was found to be 6.45%. As for `CC(C)c1nsc(N2CCc3sccc3C2)n1`, the figure is 20.9%; as for `Clc1ccc(CN2CCN(Cn3nccc3-c3cccnc3)CC2)s1`, 8.64%; as for `CS(=O)(=O)NCCC(=O)NC1CCc2nccn2C1` (stereo not drawn), 9.46%. For the compound `COc1cc(C)c(C(C)NC(=O)Nc2nnc(C)s2)cc1OC` (stereo not drawn), the cytotoxicity at 10 µM amounted to 1.03%. As for `CCN(CC)C(=O)c1ccc(NC(=O)CNc2ccc(F)cc2Cl)cc1`, the figure is -5.31%; as for `CO[C@H]1CN(C(=O)c2ccnnc2)[C@@H]2COC[C@H]12`, 2.83%. Regarding `Cc1cccc(C2CCCN(C(=O)CN3CCCC3=O)C2)c1` (stereo not drawn), the cytotoxicity at 10 µM was -0.942%. Regarding `OC1(CN2CCc3nnc(Cc4cccnc4)n3CC2)CCCNC1` (stereo not drawn), the cytotoxicity at 10 µM is 21.7%. Next, `Cn1cc(C(=O)N2CCCC(c3ncc[nH]3)C2)cn1` (stereo not drawn): 1.95%; `Cc1nnsc1CNC(=O)c1ccc2c(c1)nc(N1CCOCC1)n2C`: -13.8%. Next, `Cc1cc(C(=O)NCc2cccnc2N2CCc3ccccc3C2)[nH]n1`: 14.4%; `COCc1noc(-c2ccc(N(C)Cc3ncccc3C)nc2)n1`: -0.0612%. Regarding `Cc1ccc(C(=O)N2CCC3(CCC(=O)N(C(C)C)C3)CC2)c(O)c1`, the cytotoxicity at 10 µM stood at 17.5%. As for `CCC[C@H]1CN(CCS(C)(=O)=O)C[C@@H]1NC(=O)c1cccnn1`, the figure is 3.25%. Turning to `Cn1c(N2CCOCC2)nc2cc(C(=O)N3CCCOCC3)ccc21`, the cytotoxicity at 10 µM is -1.29%.

As to `O=C(CN1CCCCCC1)NCCSc1cnn[nH]1`, the cytotoxicity at 10 µM is -7.15%. As for `Cc1ccc(F)c(OC2(C(=O)O)CCN(C(=O)c3ccco3)CC2)c1`, the cytotoxicity at 10 µM was 5.99%.

For `CN(C)CC1(O)CCCN(c2nc(-c3ccccc3)no2)CC1` (stereo not drawn), the cytotoxicity at 10 µM was -4.6%. Next, `c1coc(-c2nc(CNC3CCCNC3)no2)c1` (stereo not drawn): -25.2%; `c1ccc(-c2nc3c(c(NCCc4c[nH]cn4)n2)CCNC3)cc1`: -123%. Next, `Cn1ccnc1CN1CCCN(C(=O)c2ccc(O)nc2)CC1`: -26.3%; `c1cnc(-c2nc(CNC3CCc4ncnn4C3)cs2)nc1` (stereo not drawn): -5.66%; `CCCc1n[nH]c(C2CN(Cc3nnc(C4CCC4)o3)CCO2)n1` (stereo not drawn): -2.42%. Next, `CC(C)c1noc(CN2CCC(c3ccnn3CCO)CC2)n1`: -18.6%; `Clc1ccc(-c2nc(CN3CCCC3Cn3cncn3)co2)cc1` (stereo not drawn): -1.66%.

With `COc1ncccc1CNC(=O)N1CCCC1c1ccsc1` (stereo not drawn), the cytotoxicity at 10 µM is -15.9%. Turning to `Cc1cc(C)n(C2CN(CC(O)c3ccc(C(F)(F)F)cc3)C2)n1` (stereo not drawn), the cytotoxicity at 10 µM is -5.94%.

`CC(C)C(=O)NCc1ccc(N2CCCC2)nc1`: the cytotoxicity at 10 µM is -18.4%. Next, `CCCc1nc(C)c(C(=O)NCCNc2ncccc2C#N)s1`: -19.5%. Next, `CC(C)N1CCC2(CCNCC2)C1=O`: -2.98%. On to `Cc1ccc(C(N)c2cccc(S(C)(=O)=O)c2)c(C)c1` (stereo not drawn), for which the cytotoxicity at 10 µM is -6.44%. In the case of `Cc1ccc(CN2CC(C(=O)Nc3ccccc3)C3(CCOCC3)C2)o1` (stereo not drawn), the cytotoxicity at 10 µM was determined as 0.927%.

As for `Cn1ccnc1CN1CC[C@H]2CO[C@H](CNc3ncccn3)[C@H]2C1`, the cytotoxicity at 10 µM was -5.81%. As for `CCCNC(c1cccnc1)c1ccc(F)c(C)c1` (stereo not drawn), the figure is 0.821%; as for `CCN1CCC2(CC1)CC(NC(=O)NC)c1cc(C)ccc12` (stereo not drawn), -6.01%; as for `Cn1cc(N2CC3(CCN(CC4CCOCC4)CC3)OCC2=O)cn1`, -9.29%. Next, `CC(C)=CCN1C[C@@H]2CC[C@H]1CN(C(=O)Cc1c(C)[nH]c(C)nc1=O)C2`: 2.48%.

For the compound `CNc1nc2cn(C3CCCC3)c(=O)c-2c[nH]1`, the cytotoxicity at 10 µM amounted to 7.17%.
